{"source": "ChEMBL document CHEMBL3627626", "about": "“6-Substituted Pyrrolo[2,3-d]pyrimidine Thienoyl Regioisomers as Targeted Antifolates for Folate Receptor α and the Proton-Coupled Folate Transporter in Human Tumors” (J Med Chem, 2015)", "key": {"SK-OV-3 [1]": {"tested_on": "SK-OV-3", "assay": "Antitumor activity against human SKOV3 cells expressing RFC/PCFT/FRalpha xenografted in folate-deficient diet fed NCR SCID mouse assessed as log10 of gross cell killing at 16 mg/kg, iv administered every 4 days on day 3, 7, 11 measured twice per week", "format": "functional", "procedure,_shortened": "(§1)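 Ten-week-old female NCR SCID mice, fed a folate-deficient or standard folate-replete diet, were implanted subcutaneously and bilaterally with SKOV3 tumour fragments. Randomised at 5 mice/group. Dosed intravenously, 0.2 mL per injection, in 5% ethanol/1% Tween-80/0.5% NaHCO3 in water at pH 6.5, on days 3, 7 and 11. Tumours measured twice weekly and mice weighed daily. T/C taken on day 21; growth delay and log cell kill also reported.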"}, "Mus musculus": {"tested_on": "Mus musculus", "assay": "Toxicity in folate-deficient diet fed NCR SCID mouse xenografted with human SKOV3 cells expressing RFC/PCFT/FRalpha assessed as body weight loss at 16 mg/kg, iv administered every 4 days on day 3, 7, 11 relative to control", "format": "organism-based, SK-OV-3", "settings": "in vivo, 96 h", "procedure,_shortened": "as §1"}, "R2": {"tested_on": "R2", "assay": "Cytotoxicity against PCFT-null Chinese hamster R2 cells assessed as cell growth inhibition after 96 hrs by CellTiter-Blue assay", "format": "cell-based, Cricetulus griseus", "settings": "R2, 96 h"}, "KB [2]": {"tested_on": "KB", "assay": "Antiproliferative activity against human KB cells expressing FRalpha/PCFT/RFC assessed as cell growth inhibition after 96 hrs by CellTiter-Blue assay", "format": "functional, cell-based"}, "KB [3]": {"tested_on": "KB", "assay": "Antiproliferative activity against human KB cells expressing FRalpha/PCFT/RFC assessed as cell growth inhibition after 96 hrs by CellTiter-Blue assay in presence of 200 nM folic acid", "format": "functional, cell-based"}, "IGROV-1 [4]": {"tested_on": "IGROV-1", "assay": "Antiproliferative activity against human IGROV1 cells after 96 hrs by CellTiter-Blue assay", "format": "functional, cell-based", "settings": "IGROV-1, 96 h", "procedure,_shortened": "(§2)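 IGROV1 and SKOV3 cells plated at ~2500–5000 cells/well in folate-free RPMI 1640 with 10% dialyzed FBS, antibiotics and 2 nM LCV, over a range of drug concentrations, ±200 nM folic acid in parallel. Incubated up to 96 h. Viability read by Cell Titer Blue fluorescence (ex 560/em 590 nm).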"}, "IGROV-1 [5]": {"tested_on": "IGROV-1", "assay": "Antiproliferative activity against human IGROV1 cells after 96 hrs by CellTiter-Blue assay in presence of 200 nM folic acid", "format": "functional, cell-based", "settings": "IGROV-1, 96 h"}, "SK-OV-3 [6]": {"tested_on": "SK-OV-3", "assay": "Antiproliferative activity against human SKOV3 cells after 96 hrs by CellTiter-Blue assay in presence of 200 nM folic acid", "format": "functional, cell-based", "settings": "SK-OV-3, 96 h", "procedure,_shortened": "as §2"}, "[7]": {"biological_target": "Folate receptor beta (Homo sapiens) (UniProt P14207)", "sequence (P14207 17-230 limits assumed)": "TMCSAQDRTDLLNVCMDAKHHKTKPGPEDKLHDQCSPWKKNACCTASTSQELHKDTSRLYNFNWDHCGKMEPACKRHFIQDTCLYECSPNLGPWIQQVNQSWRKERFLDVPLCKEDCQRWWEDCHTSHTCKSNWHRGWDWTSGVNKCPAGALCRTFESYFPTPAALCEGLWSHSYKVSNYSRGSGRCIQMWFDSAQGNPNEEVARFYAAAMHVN", "assay": "Binding affinity to human FRbeta expressed in Chinese hamster D4 cells assessed as intracellular drug level at 50 nM at 37 degC after 1 hr", "format": "cell-based", "procedure,_shortened": "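D4 CHO cells (human FRβ) were acid-washed at pH 3.5, then given 50 nM [3H]drug in HBSS pH 7.4 at 37 °C for 60 min. A second acid wash removed surface-bound label to give the intracellular fraction. Cells were solubilised in NaOH, and values expressed as pmol/mg protein. Mean ±SEM of three experiments.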"}, "[8]": {"biological_target": "T1, Proton-coupled folate transporter (Homo sapiens) (UniProt Q96NT5)", "T1 sequence (whole entry)": "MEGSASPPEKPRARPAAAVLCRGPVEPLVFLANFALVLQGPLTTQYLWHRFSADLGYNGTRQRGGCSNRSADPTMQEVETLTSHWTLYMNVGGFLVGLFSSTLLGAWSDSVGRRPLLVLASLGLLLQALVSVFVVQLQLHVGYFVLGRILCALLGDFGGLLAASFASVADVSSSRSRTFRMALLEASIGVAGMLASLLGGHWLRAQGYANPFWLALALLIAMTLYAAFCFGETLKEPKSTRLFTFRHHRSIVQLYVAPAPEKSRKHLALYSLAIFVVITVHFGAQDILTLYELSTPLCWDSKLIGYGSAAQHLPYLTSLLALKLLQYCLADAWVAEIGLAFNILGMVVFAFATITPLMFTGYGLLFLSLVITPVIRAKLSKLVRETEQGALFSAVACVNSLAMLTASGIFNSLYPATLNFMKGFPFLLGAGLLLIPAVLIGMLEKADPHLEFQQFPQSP", "assay": "Binding affinity to human PCFT expressed in Chinese hamster R2/PCFT4 cells assessed as intracellular drug transport rate at 37 degC at pH 6.8 measured over 2 mins by Lineweaver-Burk plot analysis", "format": "cell-based", "procedure,_shortened": "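R2/PCFT4 CHO cells were grown as monolayers, transferred to spinner flasks, and used as suspensions (5–10 × 10⁷ cells). Uptake was quenched with ice-cold DPBS and cells were NaOH-solubilized. Results are pmol/mg protein; Kt and Vmax come from Lineweaver–Burke plots.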"}, "[9]": {"biological_target": "T2, Trifunctional purine biosynthetic protein adenosine-3 (Homo sapiens) (UniProt P22102)", "T2 sequence (whole entry)": "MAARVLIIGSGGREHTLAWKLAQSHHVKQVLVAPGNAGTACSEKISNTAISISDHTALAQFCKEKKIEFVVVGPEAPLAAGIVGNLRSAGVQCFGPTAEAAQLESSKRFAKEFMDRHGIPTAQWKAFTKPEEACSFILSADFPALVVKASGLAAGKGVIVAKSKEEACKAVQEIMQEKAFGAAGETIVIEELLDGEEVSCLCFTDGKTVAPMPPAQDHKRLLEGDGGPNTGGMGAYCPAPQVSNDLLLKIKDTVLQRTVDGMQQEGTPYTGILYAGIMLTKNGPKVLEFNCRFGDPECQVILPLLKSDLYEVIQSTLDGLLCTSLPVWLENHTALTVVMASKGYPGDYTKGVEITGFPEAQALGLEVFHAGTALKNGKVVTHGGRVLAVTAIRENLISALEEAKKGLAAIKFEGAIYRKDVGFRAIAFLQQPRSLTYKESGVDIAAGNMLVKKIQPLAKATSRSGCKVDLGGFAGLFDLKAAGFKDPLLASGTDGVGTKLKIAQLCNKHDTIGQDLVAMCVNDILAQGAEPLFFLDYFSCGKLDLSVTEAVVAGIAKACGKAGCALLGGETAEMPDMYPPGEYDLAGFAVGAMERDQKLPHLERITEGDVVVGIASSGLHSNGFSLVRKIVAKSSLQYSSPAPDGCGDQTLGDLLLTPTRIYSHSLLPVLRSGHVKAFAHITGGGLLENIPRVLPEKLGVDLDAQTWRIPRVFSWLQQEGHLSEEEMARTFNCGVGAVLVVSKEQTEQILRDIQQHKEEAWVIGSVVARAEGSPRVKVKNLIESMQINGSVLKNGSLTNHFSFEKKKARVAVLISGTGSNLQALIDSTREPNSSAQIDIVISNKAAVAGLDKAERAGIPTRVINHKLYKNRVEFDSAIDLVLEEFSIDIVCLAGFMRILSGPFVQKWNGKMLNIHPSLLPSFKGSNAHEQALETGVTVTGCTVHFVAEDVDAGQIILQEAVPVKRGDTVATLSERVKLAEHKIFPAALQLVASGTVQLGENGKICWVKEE", "assay": "Inhibition of GARFTase in human KB cells expressing FRalpha/PCFT/RFC assessed as cell growth inhibition after 96 hrs by CellTiter-Blue assay in presence of thymidine", "format": "cell-based"}, "[10]": {"biological_target": "T2, Trifunctional purine biosynthetic protein adenosine-3 (Homo sapiens)", "assay": "Inhibition of GARFTase in human KB cells expressing FRalpha/PCFT/RFC assessed as cell growth inhibition after 96 hrs by CellTiter-Blue assay in presence of AICA", "format": "cell-based"}}, "note": "Activity calls are given as the source filed them. The calls are words filed in the database; no cut-off is given here.", "data": [{"smiles": "Nc1nc2[nH]c(CCCc3cc(C(=O)N[C@@H](CCC(=O)O)C(=O)O)cs3)cc2c(=O)[nH]1", "values": [{"measurement": "LCK", "setting": "SK-OV-3 [1]", "value": 1.9}, {"measurement": "Activity", "setting": "Mus musculus", "value": 12.1, "unit": "%"}, {"measurement": "IC50", "setting": "R2", "value": 290, "unit": "nM"}, {"measurement": "IC50", "setting": "KB [2]", "value": 0.09, "unit": "nM"}, {"measurement": "IC50", "setting": "KB [3]", "value": 105, "unit": "nM"}, {"measurement": "IC50", "setting": "IGROV-1 [4]", "value": 0.77, "unit": "nM"}, {"measurement": "IC50", "setting": "IGROV-1 [5]", "value": 276, "unit": "nM"}, {"measurement": "IC50", "setting": "SK-OV-3 [6]", "value": 76, "unit": "nM"}, {"measurement": "Activity", "setting": "[7]", "value": 3.35, "unit": "pmol/mg"}, {"measurement": "K", "setting": "[8]", "value": 0.17, "unit": "µM"}, {"measurement": "inhibition", "setting": "[9]", "value": "Active"}, {"measurement": "inhibition", "setting": "[10]", "value": "inactive"}]}]}
